Bioassay records from PubChem BioAssay.
HTRA1 inhibitor: HTRA1 serine protease inhibitors, primary screen, biochemical, fluorescence polarization, HTS; Q92743; recombinant HTRA1, FP-rhodamine activity-based probe; inhibition, % at 5.96 µM; 340,000 tested, 0.5% active; AID 504803, 2011; in the data active means inhibition above about 36%
Target sequence (Q92743 whole entry, looked up): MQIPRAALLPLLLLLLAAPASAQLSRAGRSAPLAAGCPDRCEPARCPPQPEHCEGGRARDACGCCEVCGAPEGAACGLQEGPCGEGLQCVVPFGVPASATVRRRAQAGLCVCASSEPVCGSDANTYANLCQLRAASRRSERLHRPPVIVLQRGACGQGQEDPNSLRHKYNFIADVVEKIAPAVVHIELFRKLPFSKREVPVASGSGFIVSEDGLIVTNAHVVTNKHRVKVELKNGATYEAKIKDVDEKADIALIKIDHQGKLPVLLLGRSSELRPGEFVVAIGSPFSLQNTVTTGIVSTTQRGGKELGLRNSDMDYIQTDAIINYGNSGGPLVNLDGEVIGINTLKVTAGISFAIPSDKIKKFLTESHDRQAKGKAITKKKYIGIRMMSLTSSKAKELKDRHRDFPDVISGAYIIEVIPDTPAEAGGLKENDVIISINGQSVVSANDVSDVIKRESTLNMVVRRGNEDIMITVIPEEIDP
mABHD4 FP: ABHD4 inhibitors, primary screen, biochemical, fluorescence polarization, mouse | AID 720543, 2013 | 370,000 tested, 0.54% active | inhibition, % at 8.92 µM | (Lyso)-N-acylphosphatidylethanolamine lipase (Mus musculus), Q8VD66 | purified mABHD4, FP-Rh probe fluorescence polarization;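 active means inhibition exceeding the mean over every tested compound plus 3 SD, cut at about 30% in these data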
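Assay system: mouse ABHD4 enzyme, wild type / Also added: fluorescent activity-based probe FP-Rh / Doses: single nominal dose of 8.92 µM, 0.89% DMSO final / Timing: 45 min compound pre-incubation plus 60 min probe step, 25 °C / Signal: FP readout, ex 525 nm / em 598 nm / Control set: S159A mutant/DMSO as 100%, compound-well median as 0%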
TCR CD3 inh: inhibitors of human TCR-CD3 interaction, primary screen, biochemical, fluorescence, TAMRA-labeled TCR probe. 360,000 tested, 0.37% active. T-cell receptor (TCR). inhibition, % at 9.4 µM. AID 651800, 2012; in the data active means inhibition above about 19%;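 further: recombinant mutant TCR 2C K166C tagged with TAMRA read by polarization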
SIAE primary: human SIAE inhibitors, primary screen, biochemical, fluorescence polarization, FP-Rh probe, 1536-well HTS | 370,000 tested, 0.69% active | AID 1053197, 2014 | SIAE FP-Rh probe binding | Sialate O-acetylesterase (Homo sapiens), Q9HAT2 | inhibition, % at 9.66 µM;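 active means inhibition above a cutoff: mean of compounds within the control limits plus 3 SD of those, cut at about 17% in these data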
pPAFAH inh: pPAFAH enzyme inhibitors, primary screen, biochemical, fluorescence polarization, human. Platelet-activating factor acetylhydrolase (Homo sapiens), Q13093. recombinant pPAFAH, FP-rhodamine probe fluorescence polarization. inhibition, % at 3.39 µM. 330,000 tested, 1.5% active;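 active means inhibition above the mean inhibition across the screen plus 3 SD, cut at about 25% in these data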;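 further: inhibitors block binding of the rhodamine activity-based probe so polarization drops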
ABHD4 confirm: ABHD4 inhibitors, retest, confirmation, biochemical, fluorescence polarization, mouse; shares compounds with mABHD4 FP; purified mABHD4, FP-Rh probe fluorescence polarization; inhibition, % at 8.92 µM; 1,800 tested, 55% active; AID 720658, 2013;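 active means mean inhibition across replicates above the hit cutoff set in the primary screen, cut at about 30% in these data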
Hits are given with their value; i = inactive; nt = no result shown. This is a sample that favours compounds with a hit; in the whole collection about 2.3% have one here.

SMILES | HTRA1 inhibitor | mABHD4 FP | TCR CD3 inh | SIAE primary | pPAFAH inh | ABHD4 confirm
O=C(Nc1ccccc1Cl)NN1CCCCCC1 | i | 47.9 | i | i | nt | 51.8
O=C(NCC(c1ccccc1)c1ccccc1)[C@H](Cc1c[nH]c2ccccc12)NC1(C(=O)NC2CCCCC2)CCCC1 | nt | i | nt | i | nt | nt
O=C(NCc1ccccc1)c1sc(=S)n2c1[nH]c(=O)c1ccccc12 | i | 32 | i | i | 34 | 42
Oc1ccc(-c2nc3ccccc3s2)c(O)c1 | i | i | i | i | i | nt
Cc1[nH]c2c(ccc3ccccc32)c1C1C(CCN)C1(C)C (stereo not drawn) | i | 30 | i | i | i | 47
COc1ccc(S(=O)(=O)N(CC(=O)N2CCN(c3ccccc3)CC2)c2ccccc2)cc1 | i | i | i | i | i | nt
COc1ccccc1CCn1cnc(-c2ccc(F)cc2)c1C(C)C | nt | i | i | i | nt | nt
FC(F)(F)c1ccc(Cl)c(CN2CCN(c3ncc(Cc4ccccc4)cn3)CC2)c1 | nt | i | i | i | nt | nt
O=C(COc1ccc2c(-c3ccccc3)cc(=O)oc2c1)NCC1CCC(C(=O)O)CC1 (stereo not drawn) | i | 40 | i | i | i | 42
Cc1cc(N2CCN(C(=O)Oc3ccc(C(F)(F)F)cc3)CC2)c2ccccc2n1 | nt | 53 | nt | i | nt | i
CC(C)[C@@H]1C(=O)N[C@H](Cc2cn(S(=O)(=O)c3ccccc3)c3ccccc23)C(=O)N1C | nt | i | nt | i | nt | nt
CC(Oc1ccccc1)C(=O)Nc1nnc(S(=O)(=O)N2CCCCC2)s1 (stereo not drawn) | i | i | i | i | i | nt
CC(=O)N1C[C@@H](c2c[nH]c3ccccc23)C=C[C@H]1C(=O)NS(=O)(=O)c1ccc(C)cc1 | nt | i | nt | i | nt | nt
COc1ccc(C(=O)COC(=O)/C=C/c2ccccc2[N+](=O)[O-])cc1 | i | i | i | i | i | nt
CN(/N=C/c1ccccc1O)C(=S)c1ccccc1 | i | i | i | i | i | nt
O=C(C=Cc1ccco1)c1ccco1 | i | 32 | i | i | nt | i
CC1(C)CC(=O)C2=C(C1)NC1=C(C(=O)c3ccccc31)C2c1ccccc1 (stereo not drawn) | i | 51 | i | i | i | 47
CCc1ccc(NC2=CC(=O)CC(c3ccco3)C2)cc1 (stereo not drawn) | i | 37 | i | i | i | i
CCN(CC)C(=O)c1sc2nc(Cc3ccccc3)[nH]c(=O)c2c1C | i | 37 | i | i | i | 40
COc1ccc(NS(=O)(=O)c2ccc(C)c(C(=O)N(C)CCc3ccc(OC)c(OC)c3)c2)cc1 | i | i | i | i | i | nt
N#Cc1c(NC(=O)c2cccc(S(=O)(=O)Nc3ccc(C(=O)O)cc3)c2)sc2c1CCCC2 | i | 36 | i | i | i | 30
COc1ccc(C2Nc3ccccc3C(=O)N2Cc2ccco2)cc1COc1c(C)cc(NC(C)=O)cc1C (stereo not drawn) | nt | i | nt | i | nt | nt
CC(Oc1ccc2c(-c3ccccc3)cc(=O)oc2c1)C(=O)NCC1CCC(C(=O)O)CC1 (stereo not drawn) | i | 49 | i | i | i | 38
COc1cc2c(c(OC)c1OC)C1(CCCCC1)CC2NS(=O)(=O)C(C)C (stereo not drawn) | nt | i | i | i | nt | nt
O=C(O)c1ccc2nc(-c3ccco3)c(-c3ccco3)nc2c1 | i | 63 | i | i | nt | i
Cn1c(/N=C/c2c(O)ccc3ccccc23)nc2ccccc21 | i | 31 | i | i | i | i
CC1=NN(C(N)=S)C(=O)C1N=Nc1c(Br)cc(Br)cc1Br (stereo not drawn) | i | 30 | i | i | i | 57
